Results as given in ChEMBL document CHEMBL4138297, “N-Leucinyl Benzenesulfonamides as Structurally Simplified Leucyl-tRNA Synthetase Inhibitors” (ACS Med Chem Lett, 2018).
Values after ≈ are worked out from the molar mass of the structure shown. Active and inactive are the calls of the source. The calls are words filed in the database; no cut-off is given here.

What was measured:
Leucine--tRNA ligase [1] = target: T1, Leucine--tRNA ligase (Staphylococcus aureus (strain NCTC 8325), UniProt Q2FXH2); experiment: Inhibition of Staphylococcus aureus LeuRS expressed in Escherichia coli M15 cells assessed as reduction in ATP consumption
T1 sequence (Q2FXH2 whole entry): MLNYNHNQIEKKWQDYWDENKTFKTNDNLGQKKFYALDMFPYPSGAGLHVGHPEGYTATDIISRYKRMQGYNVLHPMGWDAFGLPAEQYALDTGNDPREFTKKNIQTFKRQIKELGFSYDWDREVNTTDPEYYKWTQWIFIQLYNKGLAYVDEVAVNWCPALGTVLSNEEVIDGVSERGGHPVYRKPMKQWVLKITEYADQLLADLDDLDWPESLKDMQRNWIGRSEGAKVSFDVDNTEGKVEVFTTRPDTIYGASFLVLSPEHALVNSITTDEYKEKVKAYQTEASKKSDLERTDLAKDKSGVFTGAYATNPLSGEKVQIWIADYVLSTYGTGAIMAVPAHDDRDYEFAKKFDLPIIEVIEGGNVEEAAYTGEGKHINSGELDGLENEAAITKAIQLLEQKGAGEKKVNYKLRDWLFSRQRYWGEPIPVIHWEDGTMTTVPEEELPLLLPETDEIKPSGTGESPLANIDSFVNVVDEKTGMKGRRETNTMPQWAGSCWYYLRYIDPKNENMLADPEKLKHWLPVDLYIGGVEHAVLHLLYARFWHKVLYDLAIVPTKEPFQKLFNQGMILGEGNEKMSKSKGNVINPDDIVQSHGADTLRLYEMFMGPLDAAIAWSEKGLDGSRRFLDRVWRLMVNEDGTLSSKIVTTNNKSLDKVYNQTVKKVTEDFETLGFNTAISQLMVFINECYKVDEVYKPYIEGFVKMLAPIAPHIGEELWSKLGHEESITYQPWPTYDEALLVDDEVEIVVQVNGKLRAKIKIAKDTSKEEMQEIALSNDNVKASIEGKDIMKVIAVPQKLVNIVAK

Leucine--tRNA ligase [2] = target: T2, Leucine--tRNA ligase (Escherichia coli (strain K12), UniProt P07813); experiment: Inhibition of Escherichia coli LeuRS expressed in Escherichia coli M15 cells assessed as reduction in ATP consumption
T2 sequence (P07813 whole entry): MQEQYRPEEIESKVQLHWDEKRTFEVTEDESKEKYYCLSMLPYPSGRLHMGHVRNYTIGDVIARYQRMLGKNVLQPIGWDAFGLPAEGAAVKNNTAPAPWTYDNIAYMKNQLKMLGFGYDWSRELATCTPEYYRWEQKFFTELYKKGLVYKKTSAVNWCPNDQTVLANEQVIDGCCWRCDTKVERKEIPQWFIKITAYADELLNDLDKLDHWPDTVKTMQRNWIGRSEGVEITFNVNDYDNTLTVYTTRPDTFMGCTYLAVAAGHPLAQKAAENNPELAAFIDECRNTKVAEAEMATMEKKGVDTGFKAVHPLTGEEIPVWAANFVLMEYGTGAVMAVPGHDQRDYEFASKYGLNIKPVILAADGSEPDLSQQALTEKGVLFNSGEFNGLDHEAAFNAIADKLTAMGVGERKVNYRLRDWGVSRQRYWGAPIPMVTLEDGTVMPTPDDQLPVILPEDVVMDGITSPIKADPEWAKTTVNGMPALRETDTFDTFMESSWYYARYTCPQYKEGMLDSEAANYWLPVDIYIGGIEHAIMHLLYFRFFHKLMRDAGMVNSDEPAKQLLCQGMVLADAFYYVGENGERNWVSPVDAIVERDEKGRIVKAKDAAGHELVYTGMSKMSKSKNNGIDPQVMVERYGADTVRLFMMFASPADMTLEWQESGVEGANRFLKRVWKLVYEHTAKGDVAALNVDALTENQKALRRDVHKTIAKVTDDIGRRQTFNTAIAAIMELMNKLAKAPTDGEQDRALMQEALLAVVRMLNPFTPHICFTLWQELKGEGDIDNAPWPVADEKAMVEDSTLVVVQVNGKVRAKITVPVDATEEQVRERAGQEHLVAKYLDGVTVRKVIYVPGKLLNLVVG

[3] = target: T3, Leucine--tRNA ligase, cytoplasmic (Homo sapiens, UniProt Q9P2J5); experiment: Inhibition of human LeuRS assessed as reduction in ATP consumption
T3 sequence (Q9P2J5 whole entry): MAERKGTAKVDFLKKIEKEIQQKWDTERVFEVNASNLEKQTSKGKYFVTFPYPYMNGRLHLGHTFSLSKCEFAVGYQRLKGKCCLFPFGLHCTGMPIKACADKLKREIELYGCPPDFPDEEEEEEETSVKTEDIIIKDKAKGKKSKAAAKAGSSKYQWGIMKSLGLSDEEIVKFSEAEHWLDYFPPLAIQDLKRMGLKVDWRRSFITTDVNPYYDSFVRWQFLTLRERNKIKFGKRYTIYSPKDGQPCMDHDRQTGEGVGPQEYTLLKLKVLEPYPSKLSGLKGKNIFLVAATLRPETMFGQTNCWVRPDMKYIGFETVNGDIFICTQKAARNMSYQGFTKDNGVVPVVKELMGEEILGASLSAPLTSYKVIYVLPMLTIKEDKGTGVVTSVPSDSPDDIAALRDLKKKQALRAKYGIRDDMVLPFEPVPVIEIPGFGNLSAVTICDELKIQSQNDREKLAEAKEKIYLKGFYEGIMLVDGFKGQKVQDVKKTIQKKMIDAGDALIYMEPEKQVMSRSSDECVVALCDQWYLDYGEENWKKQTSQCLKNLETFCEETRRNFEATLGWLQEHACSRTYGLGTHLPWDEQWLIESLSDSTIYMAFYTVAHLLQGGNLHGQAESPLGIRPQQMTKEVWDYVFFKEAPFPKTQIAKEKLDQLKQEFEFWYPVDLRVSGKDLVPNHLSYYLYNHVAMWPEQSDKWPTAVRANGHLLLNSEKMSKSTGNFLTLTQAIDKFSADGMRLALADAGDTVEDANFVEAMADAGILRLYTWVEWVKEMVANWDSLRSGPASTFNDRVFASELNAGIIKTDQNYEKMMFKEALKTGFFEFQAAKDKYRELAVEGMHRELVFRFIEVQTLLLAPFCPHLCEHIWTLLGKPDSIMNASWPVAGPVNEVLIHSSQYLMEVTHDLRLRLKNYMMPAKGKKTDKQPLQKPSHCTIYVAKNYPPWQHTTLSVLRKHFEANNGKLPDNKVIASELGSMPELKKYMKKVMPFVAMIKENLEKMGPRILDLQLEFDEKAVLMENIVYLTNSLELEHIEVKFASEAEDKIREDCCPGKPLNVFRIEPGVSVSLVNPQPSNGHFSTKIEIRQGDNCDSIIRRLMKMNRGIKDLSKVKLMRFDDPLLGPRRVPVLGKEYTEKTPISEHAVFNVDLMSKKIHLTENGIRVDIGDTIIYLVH

Leucine--tRNA ligase [4] = target: T2, Leucine--tRNA ligase; experiment: Displacement of IK-698 from Escherichia coli LeuRS by isothermal titration calorimetric calorimetry
[5] = target: T3, Leucine--tRNA ligase, cytoplasmic; experiment: Inhibition of human cytoplasmic LeuRS assessed as reduction in protein synthesis measured after 10 mins in presence of [3H]Leu by scintillation counting method
[6] = target: T4, Leucyl-tRNA synthetase, putative (Trypanosoma brucei brucei (strain 927/4 GUTat10.1), UniProt Q386D9); experiment: Inhibition of Trypanosoma brucei LeuRS assessed as reduction in protein synthesis pretreated for 20 mins in presence of [14C]Leu followed by ATP addition measured after 15 mins by scintillation counting method
T4 sequence (Q386D9 whole entry): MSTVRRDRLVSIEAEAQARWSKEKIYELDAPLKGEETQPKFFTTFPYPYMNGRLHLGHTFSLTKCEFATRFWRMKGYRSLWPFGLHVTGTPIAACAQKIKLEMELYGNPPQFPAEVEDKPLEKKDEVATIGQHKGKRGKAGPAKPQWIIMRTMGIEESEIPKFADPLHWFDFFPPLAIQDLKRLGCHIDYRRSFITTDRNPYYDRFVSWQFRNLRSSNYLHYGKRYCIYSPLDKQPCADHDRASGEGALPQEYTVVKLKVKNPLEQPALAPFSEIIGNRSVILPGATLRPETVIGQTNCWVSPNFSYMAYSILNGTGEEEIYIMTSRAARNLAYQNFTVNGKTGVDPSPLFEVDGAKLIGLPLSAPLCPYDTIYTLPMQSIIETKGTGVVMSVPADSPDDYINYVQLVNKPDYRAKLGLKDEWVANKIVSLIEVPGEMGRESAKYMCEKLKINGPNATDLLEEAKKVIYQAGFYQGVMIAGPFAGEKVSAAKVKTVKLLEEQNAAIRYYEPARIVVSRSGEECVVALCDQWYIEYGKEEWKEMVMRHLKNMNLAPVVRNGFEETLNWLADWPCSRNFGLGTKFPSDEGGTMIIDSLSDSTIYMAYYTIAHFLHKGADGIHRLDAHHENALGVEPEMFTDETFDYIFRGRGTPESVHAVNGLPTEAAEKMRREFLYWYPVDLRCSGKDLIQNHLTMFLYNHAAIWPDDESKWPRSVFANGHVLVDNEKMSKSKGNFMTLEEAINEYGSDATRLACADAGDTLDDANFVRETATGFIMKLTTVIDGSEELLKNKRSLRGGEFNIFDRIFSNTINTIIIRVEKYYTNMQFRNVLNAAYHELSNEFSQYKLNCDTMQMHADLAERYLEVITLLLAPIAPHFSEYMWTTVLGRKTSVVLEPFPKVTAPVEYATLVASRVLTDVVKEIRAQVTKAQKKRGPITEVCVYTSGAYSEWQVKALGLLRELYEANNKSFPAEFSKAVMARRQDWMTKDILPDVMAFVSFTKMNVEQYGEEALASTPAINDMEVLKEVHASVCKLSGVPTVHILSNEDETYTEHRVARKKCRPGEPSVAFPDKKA

Enterobacter cloacae = experiment: Antibacterial activity against Enterobacter cloacae clinical isolate after 18 hrs by broth microdilution method; type: functional
Escherichia coli [7] = experiment: Antibacterial activity against Escherichia coli BW25113 harboring tolC deletion mutant after 18 hrs by broth microdilution method; type: functional, organism-based
Summary of the method: (§1)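 MIC (ug/mL) against single-gene deletion derivatives of the standard laboratory E. coli strain BW25113 lacking multidrug efflux components (ΔacrA, ΔacrB, ΔtolC). The parent BW25113 strain was tested alongside.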

Pseudomonas aeruginosa = experiment: Antibacterial activity against Pseudomonas aeruginosa PAO1 after 18 hrs by broth microdilution method; type: functional; conditions: PAO1, 18 h
Acinetobacter baumannii = experiment: Antibacterial activity against Acinetobacter spp ATCC 19606 after 18 hrs by broth microdilution method; type: functional; conditions: ATCC 19606 = CIP 70.34 = JCM 6841, 18 h
Escherichia coli [8] = experiment: Antibacterial activity against Escherichia coli BW25113 after 18 hrs by broth microdilution method; type: functional; conditions: BW25113, 18 h
Summary of the method: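 Standard laboratory E. coli strain BW25113, wild type for efflux; MIC recorded in ug/mL. The same susceptibility testing was also run on BW25113 derivatives deleted for the multidrug efflux components tolC, acrA or acrB.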

Staphylococcus aureus = experiment: Antibacterial activity against Staphylococcus aureus JE2 after 18 hrs by broth microdilution method; type: functional; conditions: JE2, 18 h
Leucine--tRNA ligase [9] = target: T2, Leucine--tRNA ligase; experiment: Binding affinity to Escherichia coli LeuRS by isothermal titration calorimetric calorimetry
Escherichia coli [10] = experiment: Antibacterial activity against Escherichia coli ATCC 25922 after 18 hrs by broth microdilution method; type: functional; conditions: ATCC 25922, 18 h
Klebsiella pneumoniae = experiment: Antibacterial activity against Klebsiella pneumoniae clinical isolate after 18 hrs by broth microdilution method; type: functional
Escherichia coli [11] = experiment: Antibacterial activity against Escherichia coli BW25113 harboring AcrA deletion mutant after 18 hrs by broth microdilution method; type: functional, organism-based; summary of the method: as §1
Escherichia coli [12] = experiment: Antibacterial activity against Escherichia coli BW25113 harboring AcrB deletion mutant after 18 hrs by broth microdilution method; type: functional, organism-based; summary of the method: as §1

SMILES	IC50 (Leucine--tRNA ligase [1])	IC50 (Leucine--tRNA ligase [2])	IC50 [3]	Kd (Leucine--tRNA ligase [4])	also measured
CC(C)C[C@H](N)C(=O)NS(=O)(=O)c1cccc(-c2ccccc2)c1	640 nM		3400 nM	10.2 nM	
CC(C)C[C@H](N)C(=O)NS(=O)(=O)c1cccc(NC(=S)NC(=O)COc2ccc(Br)cc2Cl)c1					IC50 [5]: 4500 nM; IC50 [6]: 1100 nM
CC(C)C[C@H](N)C(=O)NS(=O)(=O)c1cccc(-c2ccnc(N)n2)c1	9200 nM		3900 nM	14.5 nM	
CC(C)C[C@H](N)C(=O)NS(=O)(=O)c1ccccc1			1100 nM		MIC (Enterobacter cloacae): 128 µg/mL (≈ 473 µM); Activity (Escherichia coli [7]): Active; MIC (Pseudomonas aeruginosa): 64 µg/mL (≈ 237 µM); MIC (Acinetobacter baumannii): 64 µg/mL (≈ 237 µM); MIC (Escherichia coli [8]): > 128 µg/mL; MIC (Staphylococcus aureus): > 256 µg/mL; Kd (Leucine--tRNA ligase [9]): 92.9 nM; MIC (Escherichia coli [10]): 8 µg/mL (≈ 29.6 µM); MIC (Klebsiella pneumoniae): 64 µg/mL (≈ 237 µM)
Cc1cc(-c2cccc(S(=O)(=O)NC(=O)[C@@H](N)CC(C)C)c2)nc(N)n1	4400 nM	41 nM	160 nM	10 nM	Activity (Escherichia coli [7]): Active; Activity (Escherichia coli [11]): Active; Activity (Escherichia coli [12]): Active
Cc1cc(-c2cccc(S(=O)(=O)NC(=O)[C@@H](N)CC(C)C)c2)ncn1	2700 nM	47 nM	2000 nM	22 nM	

The next lines start with results.

IC50 (Leucine--tRNA ligase [1])	IC50 (Leucine--tRNA ligase [2])	IC50 [3]	Kd (Leucine--tRNA ligase [4])	SMILES	also measured
1700 nM	23 nM	850 nM	13.9 nM	CC(C)C[C@H](N)C(=O)NS(=O)(=O)c1cccc(-c2cccc(N)n2)c1	
650 nM	14 nM	490 nM	12.8 nM	CC(C)C[C@H](N)C(=O)NS(=O)(=O)c1cccc(-c2ccnc(N)c2)c1	
3600 nM	224 nM	33 nM	56 nM	CC(C)C[C@H](N)C(=O)NS(=O)(=O)c1cccc(-c2cc(-c3ccccc3)nc(N)n2)c1	
920 nM		1200 nM	10.9 nM	CC(C)C[C@H](N)C(=O)NS(=O)(=O)c1cccc(-c2ccncc2)c1	
		220 nM	64 nM	CC(C)C[C@H](N)C(=O)NS(=O)(=O)c1ccc2ccccc2c1	
